From ChEMBL document CHEMBL1799923, “Design, synthesis, and biological activities of closantel analogues: structural promiscuity and its impact on Onchocerca volvulus” (J Med Chem, 2011)
Activity calls are given as the source filed them.

Columns and labels:
Onchocerca ochengi [1] = test: Antiparasitic activity against Onchocerca ochengi assessed as effect on microfilarial mobility at 5 ug/ml measured every 24 hrs for 120 hrs by inverted microscopic analysis; assay type: functional
How it was run: (§1)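 Microfilariae isolated from cattle skin snips; ≥15 per well cocultured on a confluent monkey kidney epithelial feeder layer in RPMI-1640 complete medium (25 mM HEPES, 5% newborn calf serum, pH 7.4) with compound, 37 °C, 5% CO2, 5 days, no medium change. Motility scored by inverted microscope every 24 h. Viability checked at 120 h. Duplicate wells. Active = 100% motility loss versus control.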

Onchocerca ochengi [2] = test: Antiparasitic activity against Onchocerca ochengi assessed as effect on microfilarial mobility at 10 ug/ml measured every 24 hrs for 120 hrs by inverted microscopic analysis; assay type: functional; how it was run: as §1
Chitinase = target: T1, Chitinase (Onchocerca volvulus, UniProt Q25615); test: Inhibition of Onchocerca volvulus L3 larvae chitinase using 4-methylumbelliferyl-N,N',N''-beta-chitotrioside as a profluorescent substrate after 10 mins by fluorometric analysis
T1 sequence (Q25615 whole entry): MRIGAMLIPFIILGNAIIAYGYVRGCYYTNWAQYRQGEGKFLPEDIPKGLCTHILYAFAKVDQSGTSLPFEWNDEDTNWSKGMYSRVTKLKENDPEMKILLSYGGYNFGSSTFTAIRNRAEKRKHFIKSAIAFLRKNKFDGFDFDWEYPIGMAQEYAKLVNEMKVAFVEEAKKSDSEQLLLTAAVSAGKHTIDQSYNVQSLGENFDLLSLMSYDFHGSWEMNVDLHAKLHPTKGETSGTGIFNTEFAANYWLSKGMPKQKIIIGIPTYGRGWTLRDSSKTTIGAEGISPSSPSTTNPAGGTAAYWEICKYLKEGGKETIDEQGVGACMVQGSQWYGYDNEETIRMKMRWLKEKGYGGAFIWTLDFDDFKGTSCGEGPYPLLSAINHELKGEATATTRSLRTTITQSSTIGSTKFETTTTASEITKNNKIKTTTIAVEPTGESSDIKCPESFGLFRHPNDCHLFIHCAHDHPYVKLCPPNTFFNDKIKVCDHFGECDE
How it was run: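 OvCHT1 (1.25 units) with 20 μM 4-methylumbelliferyl-N,N',N''-β-chitotrioside in 200 mM NaCl, 20 mM Na3PO4 (pH 6.0), 1.0 mM EDTA and 0.5% DMSO at 37 °C. Screening used 25 μM compound, with a no-compound blank. Fluorescence increase is read over 10 min (ex 350 nm, em 440 nm). Triplicate reactions.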

Onchocerca volvulus [3] = test: Antiparasitic activity against Onchocerca volvulus assessed as inhibition of L3 to L4 larval molting at 100 uM after 6 days by using inverted microscopic analysis; assay type: functional
How it was run: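 Cryopreserved O. volvulus L3 larvae thawed at 37 °C, washed in NCTC/IMDM (1:1) with glutamine, penicillin and streptomycin, then set at […] worms per well in complete medium with 20% heat-inactivated FCS. Each well received 1.5 × 10^5 normal PBMCs; 10 wells per treatment, with DMSO and medium controls. Incubated at 37 °C in 5% CO2 for 6 days. Molting is scored by inverted microscopy as L4 larvae plus empty L3 casts.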

Onchocerca volvulus [4] = test: Antiparasitic activity against Onchocerca volvulus assessed as larval toxicity at 100 uM after 6 days by using inverted microscopic analysis; assay type: functional, organism-based
HEK-293T [5] = test: Protonophoric activity in human HEK293T cells assessed as mitochondrial membrane depolarization at 50 uM after 10 mins by flow cytometric analysis; assay type: functional, cell-based
How it was run: (§2)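 HEK-293T/17 cells were trypsinized and resuspended at 1 × 10^6/mL in PBS. They were exposed to 50 μM compound (valinomycin control 200 nM) for 10 min at 37 °C, then stained with the JC-1 potential probe for 10 min at 37 °C. Cells were washed and analysed by flow cytometry using FL-1 green and FL-2 red channels.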

Onchocerca volvulus [6] = test: Antiparasitic activity against Onchocerca volvulus assessed as inhibition of L3 to L4 larval molting at 25 uM after 6 days by using inverted microscopic analysis; assay type: functional, organism-based
How it was run: (§3)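 Cryopreserved L3 thawed at 37 °C and washed. 5–10 larvae per well in complete medium with 20% heat-inactivated FCS plus 1.5 × 10^5 normal PBMCs. 10 wells per treatment. Compounds tested singly or as a 1:1 pair. DMSO and medium controls included. Incubated at 37 °C, 5% CO2. Molting scored on day 6 by inverted microscope as L4 plus empty L3 cast. Reported as percent molting.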

Onchocerca volvulus [7] = test: Antiparasitic activity against Onchocerca volvulus assessed as inhibition of L3 to L4 larval molting at 50 uM after 6 days by using inverted microscopic analysis; assay type: functional, organism-based; how it was run: as §3
HEK-293T [8] = test: Protonophoric activity in human HEK293T cells assessed as mitochondrial membrane depolarization at 200 uM after 10 mins by flow cytometric analysis; assay type: functional, cell-based
How it was run: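 HEK-293T/17 cells trypsinized and resuspended at 1 × 10^6 cells/mL in PBS. Compound exposure is 10 min at 37 °C, with valinomycin as the depolarization control. JC-1 is then added for another 10 min at 37 °C. Cells are washed and analysed by flow cytometry in the green (FITC) and red (PE) channels for mitochondrial membrane polarization.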

HEK-293T [9] = test: Protonophoric activity in human HEK293T cells assessed as mitochondrial membrane depolarization at 50 uM after 10 mins by flow cytometric analysis relative to valinomycin; assay type: functional, cell-based; how it was run: as §2
HEK-293T [10] = test: Protonophoric activity in human HEK293T cells assessed as mitochondrial membrane depolarization at 50 uM after 10 mins by flow cytometric analysis relative to closantel; assay type: functional, cell-based; how it was run: as §2

Compound | motility % at 5 µg/mL (Onchocerca ochengi [1]) [%] | motility % at 10 µg/mL (Onchocerca ochengi [2]) [%] | IC50 (Chitinase) [nM] | further results
COc1ccc(NC(=O)c2cc(C(C)C)cc(C(C)C)c2O)cc1 | 50 | 25 | – | –
Cc1ccc(NC(=O)c2cc(Br)cc(Br)c2O)cc1 | 100 | 100 | – | –
COc1ccc(NC(=O)c2cc(I)ccc2O)cc1 | 100 | 100 | – | –
O=C(Nc1ccc(Cl)cc1)c1cc(I)cc(I)c1O | 100 | 0 | 5800 | –
COc1ccc(NC(=O)c2cc(Br)cc(Br)c2O)cc1 | 100 | 50 | 5500 | –
Cc1ccc(NC(=O)c2cc(I)ccc2O)cc1 | 50 | 21 | – | –
Cc1cc(C(C#N)c2ccc(Cl)cc2)c(Cl)cc1NC(=O)c1cc(I)cc(I)c1O (stereo not given) [CLOSANTEL] | 100 | 0 | 1600 | Ki (Chitinase): 468 nM; inhibition at 100 µM (Onchocerca volvulus [3]; 144 h): 97.6%; Activity (Onchocerca volvulus [4]): inactive
Cc1ccc(NC(=O)c2cc(C(C)C)cc(C(C)C)c2O)cc1 | 50 | 25 | – | –
O=C(Nc1ccccc1)c1cc(Br)cc(Br)c1O [METABROMSALAN] | 100 | 50 | – | –
COc1ccc(NC(=O)c2cc(I)cc(I)c2O)cc1 | 100 | 100 | 8700 | –
O=C(Nc1ccccc1)c1cc(Cl)cc(Cl)c1O | 100 | 25 | – | –
COc1ccc(NC(=O)c2cc(Cl)cc(Cl)c2O)cc1 | 100 | 50 | – | –
O=C(Nc1ccc(Cl)cc1)c1cc(Br)cc(Br)c1O | 100 | 35 | – | –
O=C(Nc1ccc(Br)cc1)c1cc(I)cc(I)c1O | 100 | 100 | 680 | –
CC(C)c1ccc(NC(=O)c2cc(I)cc(I)c2O)cc1 | 100 | 100 | 1600 | –
Cc1ccc(NC(=O)c2cc(I)cc(I)c2O)cc1 | 100 | 100 | 1700 | –
O=C(Nc1ccc(I)cc1)c1cc(I)cc(I)c1O | 100 | 100 | 630 | Activity (HEK-293T [5]): inactive; inhibition (Onchocerca volvulus [3]): Active; Activity (Onchocerca volvulus [4]): inactive; inhibition (Onchocerca volvulus [6]): inactive; inhibition (Onchocerca volvulus [7]): inactive
O=C(Nc1ccc(Cl)cc1)c1cc(I)ccc1O | 100 | 100 | – | –
CC(C)[C@@H]1NC(=O)[C@H](C)OC(=O)[C@@H](C(C)C)NC(=O)[C@@H](C(C)C)OC(=O)[C@H](C(C)C)NC(=O)[C@H](C)OC(=O)[C@@H](C(C)C)NC(=O)[C@@H](C(C)C)OC(=O)[C@H](C(C)C)NC(=O)[C@H](C)OC(=O)[C@@H](C(C)C)NC(=O)[C@@H](C(C)C)OC1=O | – | – | – | Activity (HEK-293T [8]): Active
CC(C)c1cc(C(=O)Nc2ccc(Cl)cc2)c(O)c(C(C)C)c1 | 100 | 100 | – | Activity (HEK-293T [9]): Active; Activity (HEK-293T [10]): Active; inhibition (Onchocerca volvulus [3]): Active; Activity (Onchocerca volvulus [4]): inactive; inhibition (Onchocerca volvulus [6]): inactive; inhibition (Onchocerca volvulus [7]): inactive
O=C(Nc1ccc(Cl)cc1)c1cc(Cl)cc(Cl)c1O | 100 | 29 | 12400 | –
O=C(Nc1ccc(F)cc1)c1cc(I)cc(I)c1O | 100 | 100 | 880 | –
O=C(Nc1ccccc1)c1cc(I)cc(I)c1O | 100 | 100 | – | –
Cc1ccc(NC(=O)c2cc(Cl)cc(Cl)c2O)cc1 | 100 | 50 | – | –
O=C(Nc1ccccc1)c1cc(I)ccc1O | 100 | 25 | – | –
CC(C)c1cc(C(=O)Nc2ccccc2)c(O)c(C(C)C)c1 | 100 | 50 | – | –
